The list is not random: actives were taken first. Their share in the collection is about 2.9%.
Tn7 DDE FP = inhibitors of Tn7 peptide binding to fibrin DD(E), primary screen, biochemical, fluorescence polarization, human fibrin, Tn7 probe; Fibrinogen beta chain (Homo sapiens), P02675; FP displacement of FITC-Tn7 peptide from fibrin DD(E); 0% = median of compound wells per plate; inhibition, % at 8.3 µM; 0.13% of 370,000 active;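 active = inhibition above the mean of compounds falling within the control limits plus 3 SD of them, cut at about 14% in these data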
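System: human fibrin DD(E); quantity: Fibrin-DD(E) at 2 µM final; also added: fluorescent Tn7 probe at 0.1 µM; compound dosing: single nominal test concentration of 8.3 µM per compound; schedule: 10 min preincubation, 3 h with tracer, room temperature; detection: fluorescence polarization of the labelled Tn7 tracer; repeats: one replicate per compound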
CRFR2-BP ag = agonists of CRF-BP/CRF-R2 complex, primary screen, cell-based, HEK293, calcium dye fluorescence, uHTS; CRF-binding protein / CRF receptor 2 complex (human); calcium dye fluorescence (FLIPR); percent of saturating CRF peptide response; activation, % at 13.2 µM; 0.46% of 350,000 active; AID 588473, 2011;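 active = activation of at least 50%, plus an integration ratio under a set limit after plate pattern correction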
CRFR2-BP antag = antagonists of CRF-BP/CRF-R2 complex, primary screen, cell-based, HEK293, calcium dye fluorescence, uHTS; CRF-induced calcium fluorescence; AID 588475, 2011; 0.59% of 350,000 active; inhibition, % at 11.8 µM;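 active = inhibition of the ligand-induced calcium signal above about 50% at the single tested concentration, limit read from the data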
KLK7 zymogen act = proKLK7 zymogen activators, primary screen, biochemical, fluorescence intensity | 0.9% of 370,000 active | activation, % at 7 µM | Kallikrein-7 (Homo sapiens), P49862 | purified proKLK7, EDANS-DABCYL substrate fluorescence; 100% is mature enzyme control, 0% vehicle;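 active = activation above the mean of all tested compounds plus 3 SD, computed per campaign excluding outliers beyond control limits, cut at about 13% in these data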
NRP1-CendR mod = modulators of CendR peptide binding to NRP-1, primary screen, biochemical, fluorescence polarization, uHTS | FAM-RPARPAR peptide binding to NRP-1 | inhibition, % at 25 µM | 0.85% of 360,000 active;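 active = inhibition or corrected inhibition above about 18%, plus a signal ratio from 0.5 to 1.5, limit read from the data, passing the limit was not always enough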
DDE Tn6 FP inh = inhibitors of Tn6 peptide binding to fibrin DD(E), primary screen, biochemical, fluorescence polarization, human fibrin, Tn6 probe. Fibrinogen beta chain (Homo sapiens), P02675. Fibrin DD(E) TRITC-Tn6 fluorescence polarization displacement. inhibition, % at 8.3 µM. 0.21% of 370,000 active;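 active = inhibition above a per-campaign cutoff: mean of compounds within control limits plus 3 SD, cut at about 15% in these data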
KLK7 act conf = proKLK7 zymogen activators, confirmation, biochemical, fluorescence intensity, triplicate | 68% of 3,200 active | AID 686949, 2013 | purified proKLK7, EDANS-DABCYL substrate fluorescence; scaled: vehicle 0, mature enzyme 100 | shares compounds with KLK7 zymogen act | activation, % at 7 µM;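 active = activation, as change over the incubation, above the mean of all tested compounds plus 3 SD, cut at about 13% in these data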
EDANS-DABCYL int = EDANS-DABCYL substrate optical interference, artefact control for kallikrein-7 zymogen activator project, biochemical, fluorescence intensity, high throughput. AID 686952, 2013. no enzyme, 4 h; solvent 0%, active enzyme control 100%. activation, % at 7 µM. shares compounds with KLK7 zymogen act. 80% of 3,200 active;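 active = activation above the all-compound mean plus 3 SD, ignoring values outside control-based bounds, cut at about 4.8% in these data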;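 note: value is the 4 h activation minus the activation read at time zero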
K7 EDANS ctr = optically interferes with EDANS-DABCYL fluorescence, kallikrein-7 activator counter-screen; EC50, µM; EDANS-DABCYL peptide fluorescence interference, no enzyme; 20% of 250 active; shares compounds with KLK7 zymogen act; AID 720493;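 active = compounds that raise the fluorescence signal in this interference counterscreen, with EC50 at or below 10 µM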;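 note: intact quenched peptide substrate alone read at 355 nm excitation and 520 nm emission; signal is fluorescence gain from T0 to T4 after four hours at room temperature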
A number is an active result; 0 = inactive; - = not tested or not shown.

SMILES | Tn7 DDE FP | CRFR2-BP ag | CRFR2-BP antag | KLK7 zymogen act | NRP1-CendR mod | DDE Tn6 FP inh | KLK7 act conf | EDANS-DABCYL int | others
O=C(c1ccc(C(=O)N2CCCc3ccccc32)s1)N1CCCc2ccccc21 | 0 | 0 | 0 | 0 | 0 | 0 | - | -
CCOC(=O)c1c(-c2ccccc2)oc2ccc(OCC(O)CN(C)C)cc12 (stereo not drawn) | 0 | 0 | 0 | 16.5 | 0 | 0 | 0 | 0
O=[N+]([O-])c1cc([N+](=O)[O-])c2nonc2c1Nc1ccccc1O | 0 | 0 | 0 | 0 | 0 | 0 | - | -
O=C(Nc1ccccc1)Nc1cccc2ccccc12 | 0 | 0 | 0 | 0 | 0 | 0 | - | -
COC(=O)CC1=C(C(=O)OC)[C@@H](c2ccccc2[N+](=O)[O-])C(C#N)=C(N)O1 | 0 | 0 | 0 | 38.5 | 0 | 0 | 89.8 | 71.0 | K7 EDANS ctr=8.67
CC[C@@H]1CN(C)[C@H]2Cc3c([nH]c4ccccc34)C(=O)C[C@@H]1[C@@H]2C(=O)OC | 0 | 0 | 0 | 16.8 | 0 | 0 | 0 | 5.2
C=CCn1c(=N)c(C(=O)NCCCOC)cc2c(=O)n3cccc(C)c3nc21 | 0 | 0 | 0 | 120 | 0 | 0 | 56 | 66
O=C(COC(=O)c1cc2ccccc2cc1O)Nc1ccccc1F | 0 | 0 | 0 | 14.2 | 0 | 0 | 14.9 | 12.9
COc1ccccc1C(=O)n1ccc2ccc(-c3ccc4ccn(Cc5ccccc5)c4c3)cc21 | 0 | - | - | 0 | - | 0 | - | -
Cc1ccc(NC(=O)CN2C(=O)S/C(=C\c3cc(C)n(C)c3C)C2=O)cc1 | 0 | 0 | 0 | 20 | 0 | 0 | 0 | 0
COc1ccc2oc(=O)c(C(=O)N3CCN(C(=O)c4ccccc4)CC3)cc2c1 | 0 | 0 | 0 | 20.8 | 0 | 0 | 24.9 | 15.8 | K7 EDANS ctr=0
COc1ccc(NC(=O)Cn2nnc(C(=O)NCCc3ccccc3)c2N)cc1 | 0 | 0 | 0 | 0 | 0 | 0 | - | -
Nc1ccc(-c2nc3ccc(N)cc3o2)cc1 | 0 | 0 | 0 | 56 | 0 | 0 | 70 | 73
COc1ccc(OCC(=O)Nc2ccc(C(=O)Nc3ccccc3C(=O)O)cc2)cc1 | 0 | 0 | 0 | 0 | 0 | 0 | - | -
CC(C)C[C@H](NC(=O)c1cccs1)C(=O)N1CCC[C@H]1C(=O)NCc1ccccc1 | 0 | - | - | 0 | - | 0 | - | -
COC(=O)[C@]12C[C@H](CC(=O)NCc3ccc(C)o3)C(=O)N(CCc3ccc(OC)c(OC)c3)C1=C[C@H](C1CCCC1)O[C@@H]2C | 0 | - | - | 0 | - | 0 | - | -
CCN1CCN(Cc2c(O)ccc3c2O/C(=C\c2ccc(C)cc2)C3=O)CC1 | 0 | 54 | 0 | 44 | 0 | 0 | 18 | 7.1 | K7 EDANS ctr=0
CC(C)(C)c1ccc(OC(=O)Nc2ccc(O)c(C(=O)O)c2)cc1 | 0 | 0 | 0 | 13 | 0 | 0 | 14 | 12
Cc1ccc(-c2cc(-c3nnc(SCC(=O)Nc4nccs4)n3N)[nH]n2)cc1 | 0 | - | - | 0 | - | 0 | - | -
CCCc1cc(=O)oc2c(CN(CC)CC)c(O)c(Cl)cc12 | 0 | 0 | 0 | 53.4 | 0 | 0 | 65.7 | 67.7
CCCSC1=C(C#N)C(c2ccc(OC)cc2)C2=C(CC(C)(C)CC2=O)N1 (stereo not drawn) | 0 | 0 | 0 | 16 | 0 | 0 | 0 | 0
CCc1cc(=O)oc2c(CNCc3ccc(OC)cc3OC)c(O)c(Cl)cc12 | 0 | 0 | 0 | 44 | 0 | 0 | 70 | 67
COC(=O)N1Cc2ccnnc2CC1c1ccccc1-c1ccc(OC)cc1 (stereo not drawn) | 0 | - | - | 0 | - | 0 | - | -
c1ccc(NN(Cc2ccncc2)c2ccccc2)cc1 | 0 | 0 | 0 | 0 | 0 | 0 | - | -

Screens (PubChem)
